This is an account of results in ChEMBL document CHEMBL5252538, “β-Lactam analogues of combretastatin A-4 prevent metabolic inactivation by glucuronidation in chemoresistant HT-29 colon cancer cells” (Eur J Med Chem, 2017).

The term IC50 denotes the midpoint of a concentration-inhibition curve.

Bounds are passed on as bounds.

Common to all, as to format: functional, cell-based
One experiment concerns MCF7. The experiment in a line: Antiproliferative activity against […] human MCF7 cells assessed as inhibition of cell growth incubated for 72 hrs by alamar blue assay. As to conditions: MCF7, 72 h. Put shortly:
(§1)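 Cells seeded 24 h before treatment (HL-60 4 × 10⁴, MCF-7 5 × 10³ per well), then given medium, vehicle (1% ethanol v/v) or serial dilutions (eight concentrations) for 72 h. Alamar Blue (10% v/v) added for 3–5 h at 37 °C in the dark, fluorescence read at ex 530/em 590 nm. Viability expressed relative to vehicle (100%), IC50 from dose–response curves; three experiments in triplicate.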
A general note: Resazurin is reduced to fluorescent resorufin, in cell work by metabolically active cells.

A further experiment has as its system HL-60. The experiment can be described thus: Antiproliferative activity against […] human HL-60 cells assessed as inhibition of cell growth incubated for 72 hrs by alamar blue assay. The settings on record: HL-60, 72 h. Put shortly:
as §1

In the next experiment the test system is HT-29. The experiment in a line: Antiproliferative activity against combretastatin A-4 resistant human HT-29 cells assessed as inhibition of cell growth incubated for 72 hrs by SRB assay. The settings on record: HT-29, 72 h. Put shortly:
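HT-29 (DMEM Glutamax, 10% FBS) seeded at 1 × 10⁴ cells/well, treated after 24 h with vehicle (1% ethanol v/v) or serial dilutions (eight concentrations) for 72 h; viability measured by sulforhodamine B protocol. Percent viability relative to vehicle control, IC50 from dose–response curves; mean of three experiments in triplicate.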
(In SRB staining, fixed cells bind dye roughly in proportion to their protein.)

Take `COc1cc(N2C(=O)C(Oc3ccccc3)C2c2ccc(SC)cc2)cc(OC)c1OC` (mixture of isomers): the IC50 in the experiment with MCF7 came out at 152 nM; in the experiment with HL-60 it was 388 nM; with HT-29 it was 336 nM.

Regarding `CCSc1ccc(C2C(Oc3ccccc3)C(=O)N2c2cc(OC)c(OC)c(OC)c2)cc1` (mixture of isomers), the IC50 with MCF7 turned out to be 210 nM; in the experiment with HL-60, 508 nM; with HT-29, 632 nM.

For the compound `CCOc1ccc(C2C(O)C(=O)N2c2cc(OC)c(OC)c(OC)c2)cc1` (mixture of isomers), the IC50 stood at 7 nM with MCF7, 11 nM with HL-60 and 15 nM in the experiment with HT-29.

Turning to `COc1cc(N2C(=O)C(c3ccccc3)C2c2ccc(O)cc2)cc(OC)c1OC` (mixture of isomers), the IC50 with MCF7, in the experiment with HL-60 and in the experiment with HT-29 was over 50000 nM each time.

`COc1ccc(C2CC(=O)N2c2cc(OC)c(OC)c(OC)c2)cc1O` (racemic): the IC50 in the experiment with MCF7 stood at 6 nM; with HL-60, 8 nM; with HT-29 it was 521 nM.

`COc1ccc(C2CC(=O)N2c2cc(OC)c(OC)c(OC)c2)cc1` (racemic): the results for the IC50 with HL-60 and in the experiment with HT-29 were 76 nM and 65 nM, respectively.

Turning to `COc1cc(N2C(=O)CC2c2ccc(SC)cc2)cc(OC)c1OC` (racemic), the figures for the IC50 in the experiment on MCF7, in the experiment on HL-60 and in the experiment on HT-29 were 67 nM, 69 nM and 108 nM, respectively.

With `C=CC1C(=O)N(c2cc(OC)c(OC)c(OC)c2)C1c1ccc(SCC)cc1` (racemic), the IC50 came to 181 nM with MCF7, 320 nM with HL-60 and 257 nM in the experiment with HT-29.

For the compound `COc1cc(N2C(=O)C(C3CC3)C2c2ccc(SC)cc2)cc(OC)c1OC` (racemic), the IC50 was 131 nM with MCF7, 279 nM with HL-60 and 204 nM with HT-29.

On to `COc1ccc(C2C(Oc3ccccc3)C(=O)N2c2cc(OC)c(OC)c(OC)c2)cc1` (racemic), for which the values for the IC50 with MCF7, in the experiment with HL-60 and with HT-29 were 23 nM, 19 nM and 52 nM, respectively.

On to `CCSc1ccc(C2C(Cl)C(=O)N2c2cc(OC)c(OC)c(OC)c2)cc1` (racemic), for which the figures for the IC50 with MCF7, with HL-60 and in the experiment with HT-29 were 251 nM, 385 nM and 238 nM, respectively.

In the case of `COc1ccc(C2C(O)C(=O)N2c2cc(OC)c(OC)c(OC)c2)cc1O` (racemic), the IC50 in the experiment on MCF7 was determined as 3 nM; in the experiment on HL-60 it was 5 nM; in the experiment with HT-29, 463 nM.

For `CCSc1ccc(C2N(c3cc(OC)c(OC)c(OC)c3)C(=O)C2(Cl)Cl)cc1` (racemic), the IC50 in the experiment with MCF7 was found to be 660 nM; in the experiment on HL-60, 481 nM; with HT-29 it was 554 nM.

For `CCSc1ccc(C2C(C3CC3)C(=O)N2c2cc(OC)c(OC)c(OC)c2)cc1` (racemic), the IC50 with MCF7 was determined as 606 nM; in the experiment with HL-60, 803 nM; in the experiment with HT-29, 1560 nM.

For the compound `CCSc1ccc(C2CC(=O)N2c2cc(OC)c(OC)c(OC)c2)cc1` (racemic), the IC50 amounted to 141 nM with MCF7, 204 nM in the experiment on HL-60 and 311 nM with HT-29.

Take `CCSc1ccc(C2C(c3ccccc3)C(=O)N2c2cc(OC)c(OC)c(OC)c2)cc1` (racemic): the results for the IC50 with MCF7, in the experiment on HL-60 and with HT-29 were 380 nM, 430 nM and 3140 nM, respectively.

Take `CCOc1ccc(C2CC(=O)N2c2cc(OC)c(OC)c(OC)c2)cc1` (racemic): the results for the IC50 in the experiment with MCF7, with HL-60 and with HT-29 were 64 nM, 88 nM and 65 nM, respectively.

`COc1cc(N2C(=O)C(Cl)(Cl)C2c2ccc(SC)cc2)cc(OC)c1OC` (racemic): the IC50 with MCF7 stood at 291 nM; in the experiment on HL-60, 223 nM; with HT-29, 306 nM.

With `CCSc1ccc(C2C(O)C(=O)N2c2cc(OC)c(OC)c(OC)c2)cc1` (racemic), the IC50 in the experiment with MCF7 was 6 nM; in the experiment with HL-60 it was 16 nM; in the experiment with HT-29, 12 nM.

For the compound `COc1ccc(C2C(O)C(=O)N2c2cc(OC)c(OC)c(OC)c2)cc1` (racemic), the half-maximal inhibitory concentration (IC50) in the experiment on MCF7 came to 4 nM; in the experiment with HL-60 it was 13 nM; with HT-29, 12 nM.
